From ChEMBL document CHEMBL3792330, “Designed Glycopeptidomimetics Disrupt Protein-Protein Interactions Mediating Amyloid β-Peptide Aggregation and Restore Neuroblastoma Cell Viability” (J Med Chem, 2016) come the findings set out here.

The source made the active and inactive calls. No cut-off for these calls is given here.

The target in data set [1] is Amyloid-beta precursor protein (Homo sapiens) (UniProt P05067). Nature of the data set: Inhibition of amyloid beta (1 to 42) (unknown origin) fibril formation assessed as extension of aggregation half life at compound/protein ratio of 10/1 after 42 hrs by ThT fluorescence assay relative to control. On the set-up: Activity: scale not given: the % may be the effect or the level left. The gist of the method:
(§1)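 Aβ1-42 (1 mM in 1% ammonia, diluted in buffer) added to a final 10 μM into 40 μM ThT in 10 mM Tris-HCl, 100 mM NaCl pH 7.4, with compound at 100, 50, 10 or 1 μM (0.5% DMSO), at room temperature. Ex/em 440/485 nm read for 42 h, in duplicate or triplicate, 2–4 runs. t1/2 and plateau F expressed relative to Aβ alone.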

For data set [2], the system named is SH-SY5Y. Description: Neuroprotective activity against amyloid beta (1 to 42)-induced toxicity in human SH-SY5Y cells assessed as reduction of cell death at 0.1 equiv after 24 hrs by MTS assay. It counts as functional. Set-up: scale not given: the % may be the effect or the level left. A digest of the protocol:
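SH-SY5Y cells seeded at 20 000/well in low-serum Optimem, 24 h at 37°C, 5% CO2. Aβ1-42 at 50 μM in sterile PBS pre-incubated 24 h at room temperature with 1, 5, 10 or 50 μM inhibitor, or without inhibitor. The mix was diluted 1:10 into Optimem (5 μM Aβ final) and added to cells in quadruplicate. After a further 24 h, viability was read by MTS. Assay run twice.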
In general terms: Tetrazolium dyes change colour on reduction, which living cells bring about.

The target in data set [3] is Amyloid-beta precursor protein (Homo sapiens) (UniProt P05067). Nature of the data set: Inhibition of amyloid beta (1 to 42) (unknown origin) aggregation assessed as scattered, short and scarce fiber formation at compound/protein ratio of 10/1 after 42 hrs by uranyl acetate staining-based transmission electron microscopy. The gist of the method:
(§2)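 Samples prepared as for ThT: Aβ1-42 at 10 μM in 10 mM Tris-HCl, 100 mM NaCl pH 7.4, with or without compound at 10 or 100 μM. After 42 h, adsorbed 2 min onto carbon grids and negatively stained 45 s with 2% uranyl acetate. Imaged by TEM at 80 kV.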

For data set [4] the target is unchanged. Description: Inhibition of amyloid beta (1 to 42) (unknown origin) fibril formation assessed as decrease in fluorescence plateau at compound/protein ratio of 1/1 after 42 hrs by ThT fluorescence assay relative to control. A digest of the protocol:
as §1

Data set [5] has the same target. Nature of the data set: Inhibition of amyloid beta (1 to 42) (unknown origin) fibril formation assessed as decrease in fluorescence plateau at compound/protein ratio of 10/1 after 42 hrs by ThT fluorescence assay relative to control. The note with it: concentration not given here. A digest of the protocol:
as §1

For data set [6] the target is unchanged. Description: Inhibition of amyloid beta (1 to 42) (unknown origin) aggregation assessed as appearance of less dense fiber at compound/protein ratio of 1/1 after 42 hrs by uranyl acetate staining-based transmission electron microscopy. The gist of the method: as §2
Data set [7] has as its target T1, Islet amyloid polypeptide (Homo sapiens) (UniProt P10997).
T1 sequence (whole entry): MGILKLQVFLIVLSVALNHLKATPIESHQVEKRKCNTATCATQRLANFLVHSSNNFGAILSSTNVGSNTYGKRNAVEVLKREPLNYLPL
Description: Inhibition of human IAPP fibril formation assessed as decrease in final fluorescence intensity at compound/protein ratio of 10/1 by ThT fluorescence assay.

Data set [8] addresses Amyloid-beta precursor protein (Homo sapiens) (UniProt P05067). Nature of the data set: Binding affinity to amyloid beta (1 to 42) (unknown origin) by SPR analysis. A digest of the protocol: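 Aβ1-42 (0.05 μM in 10 mM sodium acetate pH 4.6) amine-coupled to an EDC/NHS-activated gold chip, then rinsed with 0.1% NH4OH to leave mainly monomer. Analytes in 150 mM PBS with 2% DMSO were injected at 12.5–200 μM for 1 min at 80 μL/min. DMSO solvent correction applied and the ethanolamine-blocked blank channel subtracted. Regeneration with 0.1% NH4OH.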
On the technique in general: SPR reads the build-up and loss of mass on a sensor chip optically.

Data set [9] deals with T1, Islet amyloid polypeptide (Homo sapiens). Description: Inhibition of human IAPP fibril formation assessed as increase of aggregation half life at compound/protein ratio of 10/1 by ThT fluorescence assay.
Data set [10] addresses Amyloid-beta precursor protein (Homo sapiens) (UniProt P05067). Description: Inhibition of amyloid beta (1 to 42) (unknown origin) fibril formation assessed as decrease in fluorescence plateau at compound/protein ratio of 0.1/1 after 42 hrs by ThT fluorescence assay relative to control. The note with it: concentration not given here. The gist of the method: as §1
Data set [11] has the same target. Description: Inhibition of amyloid beta (1 to 42) (unknown origin) fibril formation at compound/protein ratio of 10/1, 1/1, 0.1/1 […] by ThT fluorescence assay.
The subject of data set [12] is SH-SY5Y. Nature of the data set: Neuroprotective activity against amyloid beta (1 to 42)-induced toxicity in human SH-SY5Y cells assessed as cell viability at 0.25 to 5 uM after 24 hrs by MTS assay. It counts as functional, cell-based. The gist of the method: (§3)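 Aβ1-42 at 50 μM in sterile PBS pre-incubated 24 h at room temperature with 1, 5, 10 or 50 μM compound, then diluted 1:10 (5 μM Aβ final) onto SH-SY5Y cells. Cells seeded at 20 000/well in low-serum Optimem, 37 °C, 5% CO2, 24 h. Exposure a further 24 h in quadruplicate. MTS viability or LDH release read; assays repeated twice.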

For data set [13], the target named is Amyloid-beta precursor protein (Homo sapiens) (UniProt P05067). Description: Inhibition of amyloid beta (1 to 42) (unknown origin) aggregation assessed as appearance of glubular aggregation at compound/protein ratio of 1/1 after 42 hrs by transmission electron microscopy. The gist of the method: as §2
A further data set has as its system Plasma. Description: Metabolic stability in 10% human plasma assessed as drug degradation at 1 uM after 24 hrs by HPLC analysis. It counts as ADME, cell-free. The gist of the method:
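Compounds taken from 40 μM DMSO stock to 1 μM in 10% human plasma/90% sterile PBS, held 24 h at 37 °C. Analysed by C18 HPLC with a 0–80% gradient (A: 0.1% TFA in water; B: 0.05% TFA in acetonitrile).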

In data set [14] the target is Amyloid-beta precursor protein (Homo sapiens) (UniProt P05067). Nature of the data set: Inhibition of amyloid beta (1 to 42) (unknown origin) fibril formation assessed as extension of aggregation half life at compound/protein ratio of 0.1/1 after 42 hrs by ThT fluorescence assay relative to control. A digest of the protocol:
as §1

Data set [15] concerns SH-SY5Y. Description: Neuroprotective activity against amyloid beta (1 to 42)-induced membrane damage in human SH-SY5Y cells at 0.1 to 5 uM after 24 hrs by LDH assay. It counts as functional, cell-based. A digest of the protocol: as §3
The target of data set [16] is Amyloid-beta precursor protein (Homo sapiens) (UniProt P05067). Nature of the data set: Inhibition of amyloid beta (1 to 42) (unknown origin) fibril formation assessed as extension of aggregation half life at compound/protein ratio of 1/1 after 42 hrs by ThT fluorescence assay relative to control. Set-up: Activity: scale not given: the % may be the effect or the level left. A digest of the protocol:
as §1

For data set [17] the target is unchanged. Nature of the data set: Inhibition of amyloid beta (1 to 42) (unknown origin) fibril formation after 42 hrs by ThT fluorescence assay. The gist of the method:
as §1

Data set [18] shares this target. Nature of the data set: Inhibition of amyloid beta (1 to 42) (unknown origin) aggregation after 42 hrs by uranyl acetate staining-based transmission electron microscopy. The gist of the method: as §2

Sequence of Amyloid-beta precursor protein (Homo sapiens) (P05067 whole entry): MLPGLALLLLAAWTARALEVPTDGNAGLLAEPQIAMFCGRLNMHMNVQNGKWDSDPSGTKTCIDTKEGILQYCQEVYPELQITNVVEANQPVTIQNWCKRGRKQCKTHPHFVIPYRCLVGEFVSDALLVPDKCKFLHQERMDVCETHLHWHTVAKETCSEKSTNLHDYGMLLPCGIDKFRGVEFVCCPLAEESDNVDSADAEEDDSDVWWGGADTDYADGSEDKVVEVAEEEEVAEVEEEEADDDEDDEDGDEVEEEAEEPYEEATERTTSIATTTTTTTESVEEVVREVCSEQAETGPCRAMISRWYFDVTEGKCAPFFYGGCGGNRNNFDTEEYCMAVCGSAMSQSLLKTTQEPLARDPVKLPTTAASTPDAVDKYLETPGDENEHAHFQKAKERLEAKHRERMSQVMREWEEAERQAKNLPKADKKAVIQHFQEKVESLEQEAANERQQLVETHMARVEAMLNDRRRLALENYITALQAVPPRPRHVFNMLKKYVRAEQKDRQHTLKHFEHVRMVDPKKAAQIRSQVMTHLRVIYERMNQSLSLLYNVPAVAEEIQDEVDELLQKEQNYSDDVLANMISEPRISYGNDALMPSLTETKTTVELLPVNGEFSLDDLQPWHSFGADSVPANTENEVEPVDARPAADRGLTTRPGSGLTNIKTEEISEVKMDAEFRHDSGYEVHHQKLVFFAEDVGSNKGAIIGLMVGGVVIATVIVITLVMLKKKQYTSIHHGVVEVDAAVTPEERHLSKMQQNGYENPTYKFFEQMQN

As usually defined, the inhibition is the drop in the measured response relative to a control, in per cent. `COc1ccc(NC(C)=O)cc1C(=O)NNC(=O)[C@H](CCCCN)NC(=O)CCOC[C@H]1OC(OCCCNC(=O)[C@@H](NC(=O)[C@H](C)N)C(C)C)[C@H](O)[C@@H](O)[C@@H]1O` (mixture of isomers): the inhibition result in data set [1], in [3], in [6], in [11] and in data set [13] was “Active” in each case. Further, the Activity in the data set with SH-SY5Y [2] was 75%; in data set [8], “Dose-dependent effect”; in [16], 148%. Further, the results for the inhibition in [4] (concentration not given here), in data set [5] and in data set [10] were 29%, 87% and 23%, respectively. The inhibition result in data set [7], in [9] and in data set [14] was “inactive” throughout. Moreover, the outcome in the data set on SH-SY5Y [12] and with SH-SY5Y [15] was Active. The Stability entry in the data set on Plasma is reported as “Stable”.

As to `COc1ccc(NC(C)=O)cc1C(=O)NNC(=O)[C@@H](NC(=O)CCOC[C@H]1OC(OCCCNC(=O)[C@@H](NC(=O)[C@H](C)N)C(C)C)[C@H](O)[C@@H](O)[C@@H]1O)C(C)C` (mixture of isomers), the Activity turned out to be 325% in data set [1] and 155% in data set [16]. Besides, the inhibition entry in data set [4] is “inactive”. For the same compound, in data set [5], the inhibition stood at 31%.

With `COc1ccc(NC(C)=O)cc1C(=O)NNC(=O)[C@@H](NC(=O)CCOC[C@H]1OC(OCCCNC(=O)[C@@H](NC(=O)[C@H](C)N)C(C)C)[C@H](OCc2ccccc2)[C@@H](OCc2ccccc2)[C@@H]1OCc1ccccc1)C(C)C` (mixture of isomers), the inhibition result in data set [17] and in [18] was “inactive” throughout.

Consider `COc1ccc(NC(C)=O)cc1C(=O)NNC(=O)[C@H](CCCCNC(=O)OCc1ccccc1)NC(=O)CCOC[C@H]1OC(OCCCNC(=O)[C@@H](NC(=O)[C@H](C)N)C(C)C)[C@H](OCc2ccccc2)[C@@H](OCc2ccccc2)[C@@H]1OCc1ccccc1` (mixture of isomers), for which the inhibition entry in data set [17] and in [18] was “inactive” each time.

As for `COc1ccc(NC(C)=O)cc1C(=O)NNC(=O)[C@H](CCCCNC(=O)OCc1ccccc1)NC(=O)CCOC[C@H]1OC(OCCCNC(=O)[C@@H](NC(=O)[C@H](C)NC(=O)OC(C)(C)C)C(C)C)[C@H](OCc2ccccc2)[C@@H](OCc2ccccc2)[C@@H]1OCc1ccccc1` (mixture of isomers), the inhibition result in data set [17] and in data set [18] was “inactive” throughout.
